Consider 2 compounds from ChEMBL document CHEMBL4765336, “Discovery of coumarin derivatives as potent and selective cyclin-dependent kinase 9 (CDK9) inhibitors with high antitumour activity” (Eur J Med Chem, 2020).

One data set deals with CDK9/cyclin T1 (Homo sapiens, UniProt P50750). The data set is described as follows: Inhibition of CDK9/Cyclin T1 (unknown origin) preincubated for 20 mins followed by ATP addition and measured after 120 mins in presence of [33P-gamma] ATP by hotspot kinase assay. The format is protein-complex assay.
Chain of CDK9/cyclin T1 (O60563 whole entry): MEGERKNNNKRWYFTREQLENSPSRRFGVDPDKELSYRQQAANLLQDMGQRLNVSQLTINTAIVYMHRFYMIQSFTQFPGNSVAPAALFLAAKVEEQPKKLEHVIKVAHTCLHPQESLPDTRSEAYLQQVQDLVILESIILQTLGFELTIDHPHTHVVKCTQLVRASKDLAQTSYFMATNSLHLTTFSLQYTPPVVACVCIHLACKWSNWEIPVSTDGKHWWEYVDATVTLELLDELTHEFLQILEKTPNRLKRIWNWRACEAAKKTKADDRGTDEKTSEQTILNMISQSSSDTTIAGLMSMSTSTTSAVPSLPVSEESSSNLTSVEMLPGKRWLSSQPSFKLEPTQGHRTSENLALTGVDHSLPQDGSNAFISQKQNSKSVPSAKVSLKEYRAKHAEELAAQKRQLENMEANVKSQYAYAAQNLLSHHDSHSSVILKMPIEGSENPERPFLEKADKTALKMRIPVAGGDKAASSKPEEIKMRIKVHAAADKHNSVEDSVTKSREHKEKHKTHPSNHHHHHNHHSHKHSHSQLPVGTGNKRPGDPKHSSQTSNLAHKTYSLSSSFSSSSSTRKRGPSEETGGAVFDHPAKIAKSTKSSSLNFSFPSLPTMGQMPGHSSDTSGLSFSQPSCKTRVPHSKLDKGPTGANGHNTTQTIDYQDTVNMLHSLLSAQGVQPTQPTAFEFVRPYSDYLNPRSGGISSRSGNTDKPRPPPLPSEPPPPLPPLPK
Chain of CDK9/cyclin T1 (P50750 whole entry): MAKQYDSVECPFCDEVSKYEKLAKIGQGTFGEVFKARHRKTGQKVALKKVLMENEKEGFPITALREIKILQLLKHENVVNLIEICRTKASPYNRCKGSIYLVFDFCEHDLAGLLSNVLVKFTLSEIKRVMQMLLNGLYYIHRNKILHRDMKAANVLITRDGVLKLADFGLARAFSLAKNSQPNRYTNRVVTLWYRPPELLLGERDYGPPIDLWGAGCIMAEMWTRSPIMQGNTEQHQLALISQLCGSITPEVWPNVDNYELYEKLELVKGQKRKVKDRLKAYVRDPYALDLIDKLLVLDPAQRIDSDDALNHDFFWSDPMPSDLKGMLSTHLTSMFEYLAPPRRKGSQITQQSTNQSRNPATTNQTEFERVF
Data set [1] deals with Cyclin-dependent kinase 7/ cyclin H (Homo sapiens, UniProt P50613). The data set is described as follows: Inhibition of CDK7/Cyclin H (unknown origin) preincubated for 20 mins followed by ATP addition and measured after 120 mins in presence of [33P-gamma] ATP by hotspot kinase assay. The format is protein-complex assay. In outline:
(§1)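 Radiometric filter-binding assay: kinase and substrate in 20 mM Hepes pH 7.5, 10 mM MgCl2, 1 mM EGTA, 0.02% Brij35, 0.02 mg/mL BSA, 0.1 mM Na3VO4, 2 mM DTT, 1% DMSO. Compound (top 1/10/27 μM, 3-fold serial dilutions) preincubated 20 min at 25 °C. ATP plus [γ-33P]ATP added to 10 μM final, reacted 120 min at 25 °C. IC50 from curve fit, duplicate mean.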

For a further data set, the target named is CDK9/Cyclin K (Homo sapiens, UniProt P50750). As to the kind of experiment: Inhibition of CDK9/Cyclin K (unknown origin) preincubated for 20 mins followed by ATP addition and measured after 120 mins in presence of [33P-gamma] ATP by hotspot kinase assay. Type of data set: protein-complex assay. The procedure, abridged: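 HotSpot radioisotope filter-binding assay. Kinase and substrate were mixed at room temperature in 20 mM Hepes pH 7.5 with 10 mM MgCl2, 1 mM EGTA, 0.02% Brij35, 0.02 mg/mL BSA, 0.1 mM Na3VO4, 2 mM DTT and 1% DMSO. Compound was added in a 3-fold dilution series starting at 1, 10 or 27 μM and preincubated 20 min at 25 °C. ATP plus [γ-33P]ATP (10 μM final) was then added for 120 min at 25 °C. IC50 from curve fit, duplicate mean.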
Chain of CDK9/Cyclin K (P50750 whole entry): as above
Chain of CDK9/Cyclin K (O75909 whole entry, further chain): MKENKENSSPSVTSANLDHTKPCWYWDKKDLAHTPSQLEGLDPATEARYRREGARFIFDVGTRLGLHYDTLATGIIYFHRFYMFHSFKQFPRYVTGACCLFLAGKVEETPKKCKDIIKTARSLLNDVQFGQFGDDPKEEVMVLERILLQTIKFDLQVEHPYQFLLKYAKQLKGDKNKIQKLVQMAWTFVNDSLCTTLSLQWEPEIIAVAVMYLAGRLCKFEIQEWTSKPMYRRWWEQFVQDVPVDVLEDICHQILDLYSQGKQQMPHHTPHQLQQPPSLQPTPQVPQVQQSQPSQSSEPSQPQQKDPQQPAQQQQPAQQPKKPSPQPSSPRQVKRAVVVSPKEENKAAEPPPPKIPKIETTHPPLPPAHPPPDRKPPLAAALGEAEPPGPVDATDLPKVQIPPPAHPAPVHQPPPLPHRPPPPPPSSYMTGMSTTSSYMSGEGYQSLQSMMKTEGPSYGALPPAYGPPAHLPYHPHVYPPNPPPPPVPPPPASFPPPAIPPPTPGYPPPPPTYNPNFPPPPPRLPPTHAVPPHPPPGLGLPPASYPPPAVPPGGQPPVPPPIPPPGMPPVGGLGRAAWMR

The test system of another data set is MV4-11. The data set is described as follows: Antiproliferative activity against human MV4-11 cells assessed as inhibition of cell growth incubated for 72 hrs by Celltiter-Glo luminescent assay. The format is functional, cell-based. The note with it: MV4-11, 72 h. The procedure, abridged: (§2)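 Cells seeded in growth medium and held overnight at 37 °C; medium-only wells served as background. DMSO stocks were diluted in medium to 3× final and added; cells incubated 72 h at 37 °C, 5% CO2. Viability read by CellTiter-Glo luminescence after 60 min at room temperature. IC50 from curve fit, mean of duplicate.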

The species named for a further data set is Homo sapiens. The data set is described as follows: Selectivity index, ratio of IC50 for CDK2/Cyclin A (unknown origin) to IC50 for CDK9/Cyclin T1 (unknown origin).
For another data set, the target named is CDK2/Cyclin A2 (Homo sapiens, UniProt P24941). The data set is described as follows: Inhibition of CDK2/Cyclin A (unknown origin) preincubated for 20 mins followed by ATP addition and measured after 120 mins in presence of [33P-gamma] ATP by hotspot kinase assay. The format is protein-complex assay. In outline:
as §1

A short description of data set [2]: Metabolic stability in dog liver microsomes assessed as intrinsic clearance at 1 uM incubated up to 60 mins in presence of NADPH by LC-MS/MS analysis. To be noted: read-out: CLH. The format is ADME, Canis lupus familiaris, Microsome. In outline: (§3)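 Liver microsomes (0.5 mg/mL) incubated at 37 °C with compound at 1.0 μM final, 3 mM MgCl2 and 1 mM NADPH in 100 mM PBS pH 7.4. Samples taken at 0, 5, 15, 30, 60 min; remaining parent measured by LC-MS/MS. k = −slope, T1/2 = 0.693/k, CLint = k/microsomal protein concentration. Midazolam served as control.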
In general terms: Microsomes from liver hold many membrane-bound enzymes, among them those of drug oxidation.

Data set [3] can be described thus: Metabolic stability in monkey liver microsomes assessed as half life at 1 uM incubated up to 60 mins in presence of NADPH by LC-MS/MS analysis. The format is ADME, Macaca mulatta, Microsome. The note with it: rhesus monkey. The procedure, abridged:
as §3

Data set [4] can be described thus: Metabolic stability in rat liver microsomes assessed as half life at 1 uM incubated up to 60 mins in presence of NADPH by LC-MS/MS analysis. Type of data set: ADME, Microsome. In outline:
as §3

Another data set concerns MOLM-13. The data set is described as follows: Antiproliferative activity against human MOLM-13 cells assessed as inhibition of cell growth incubated for 72 hrs by Celltiter-Glo luminescent assay. Type of data set: functional, cell-based. To be noted: MOLM-13, 72 h. In outline:
as §2
(In general: Cellular ATP, detected with luciferase, serves as a proxy for viable cell number.)

Another data set relates to A549. The data set is described as follows: Antiproliferative activity against human A549 cells assessed as inhibition of cell growth incubated for 72 hrs by Celltiter-Glo luminescent assay. To be noted: A549, 72 h. Type of data set: functional, cell-based. In outline: as §2
Data set [5] can be described thus: Metabolic stability in rat liver microsomes assessed as intrinsic clearance at 1 uM incubated up to 60 mins in presence of NADPH by LC-MS/MS analysis. The format is ADME, Microsome. To be noted: read-out: CLH. In outline: as §3
Data set [6] is described as follows: Metabolic stability in monkey liver microsomes assessed as intrinsic clearance at 1 uM incubated up to 60 mins in presence of NADPH by LC-MS/MS analysis. Type of data set: ADME, Macaca mulatta, Microsome. To be noted: rhesus monkey, read-out: CLH. The procedure, abridged: as §3
The test system of another data set is NCI-H460. As to the kind of experiment: Antiproliferative activity against human NCI-H460 cells assessed as inhibition of cell growth incubated for 72 hrs by Celltiter-Glo luminescent assay. To be noted: NCI-H460, 72 h. The format is functional, cell-based. The procedure, abridged:
as §2

The subject of another data set is HepG2. As to the kind of experiment: Antiproliferative activity against human HepG2 cells assessed as inhibition of cell growth incubated for 72 hrs by Celltiter-Glo luminescent assay. The format is functional, cell-based. To be noted: HepG2, 72 h. In outline: as §2
A further data set deals with MDA-MB-231. The data set is described as follows: Antiproliferative activity against human MDA-MB-231 cells assessed as inhibition of cell growth incubated for 72 hrs by Celltiter-Glo luminescent assay. The format is functional, cell-based. The note with it: MDA-MB-231, 72 h. In outline: as §2
Another data set concerns A-375. As to the kind of experiment: Antiproliferative activity against human A-375 cells assessed as inhibition of cell growth incubated for 72 hrs by Celltiter-Glo luminescent assay. Type of data set: functional, cell-based. To be noted: A-375, 72 h. The procedure, abridged: as §2
A short description of data set [7]: Metabolic stability in human liver microsomes assessed as intrinsic clearance at 1 uM incubated up to 60 mins in presence of NADPH by LC-MS/MS analysis. Type of data set: ADME, Microsome. The note with it: read-out: CLH. In outline:
as §3

The test system of the next data set is MIA PaCa-2. The data set is described as follows: Antiproliferative activity against human MIA PaCa-2 cells assessed as inhibition of cell growth incubated for 72 hrs by Celltiter-Glo luminescent assay. The note with it: MIA PaCa-2, 72 h. The format is functional, cell-based. In outline:
as §2

Another data set deals with SW-620. The data set is described as follows: Antiproliferative activity against human SW-620 cells assessed as inhibition of cell growth incubated for 72 hrs by Celltiter-Glo luminescent assay. Type of data set: functional, cell-based. To be noted: SW-620, 72 h. In outline:
as §2

Data set [8] can be described thus: Metabolic stability in human liver microsomes assessed as half life at 1 uM incubated up to 60 mins in presence of NADPH by LC-MS/MS analysis. The format is ADME, Microsome. The procedure, abridged:
as §3

The test system of a further data set is PANC-1. As to the kind of experiment: Antiproliferative activity against human PANC-1 cells assessed as inhibition of cell growth incubated for 72 hrs by Celltiter-Glo luminescent assay. Type of data set: functional, cell-based. The note with it: PANC-1, 72 h. The procedure, abridged:
as §2

For another data set, the system named is BXPC-3. The data set is described as follows: Antiproliferative activity against human BxPC3 cells assessed as inhibition of cell growth incubated for 72 hrs by Celltiter-Glo luminescent assay. To be noted: BXPC-3, 72 h. The format is functional, cell-based. The procedure, abridged: as §2
The next data set relates to NCI-N87. As to the kind of experiment: Antiproliferative activity against human NCI-N87 cells assessed as inhibition of cell growth incubated for 72 hrs by Celltiter-Glo luminescent assay. Type of data set: functional, cell-based. The note with it: NCI-N87, 72 h. In outline:
as §2

The nature of data set [9]: Metabolic stability in dog liver microsomes assessed as half life at 1 uM incubated up to 60 mins in presence of NADPH by LC-MS/MS analysis. Type of data set: ADME, Canis lupus familiaris, Microsome. In outline: as §3
For a further data set, the system named is HCT-116. As to the kind of experiment: Antiproliferative activity against human HCT-116 cells assessed as inhibition of cell growth incubated for 72 hrs by Celltiter-Glo luminescent assay. Type of data set: functional, cell-based. The note with it: HCT-116, 72 h. In outline: as §2

Chain of Cyclin-dependent kinase 7/ cyclin H (P51946 whole entry): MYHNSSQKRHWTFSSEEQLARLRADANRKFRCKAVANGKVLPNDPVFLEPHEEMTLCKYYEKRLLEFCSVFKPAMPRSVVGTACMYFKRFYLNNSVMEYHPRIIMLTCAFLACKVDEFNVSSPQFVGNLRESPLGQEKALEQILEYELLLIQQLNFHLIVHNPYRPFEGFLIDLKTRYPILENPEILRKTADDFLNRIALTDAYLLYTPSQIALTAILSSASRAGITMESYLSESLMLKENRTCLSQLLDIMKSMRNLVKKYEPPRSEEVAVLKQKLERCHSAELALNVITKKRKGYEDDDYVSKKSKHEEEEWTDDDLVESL
Chain of Cyclin-dependent kinase 7/ cyclin H (P50613 whole entry): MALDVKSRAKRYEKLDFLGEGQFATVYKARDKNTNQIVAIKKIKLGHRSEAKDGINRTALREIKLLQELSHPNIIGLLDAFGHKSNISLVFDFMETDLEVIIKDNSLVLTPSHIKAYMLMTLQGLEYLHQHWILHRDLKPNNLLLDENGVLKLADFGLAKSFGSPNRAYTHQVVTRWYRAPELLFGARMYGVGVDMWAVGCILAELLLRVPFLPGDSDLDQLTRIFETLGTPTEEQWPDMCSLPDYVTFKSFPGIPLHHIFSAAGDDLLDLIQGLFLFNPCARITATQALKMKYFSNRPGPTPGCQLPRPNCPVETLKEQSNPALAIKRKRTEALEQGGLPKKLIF

A word on the IC50: it is the midpoint of a concentration-inhibition curve. For the compound `CC(=O)c1c(C)c2ccc(Nc3nccc(-c4cccnc4)n3)cc2oc1=O`, the half-inhibitory concentration (IC50) at CDK9/cyclin T1 is 0.184 µM; in data set [1] it was more than 27 µM; on CDK9/Cyclin K it was 0.235 µM; with MV4-11, 12.9 µM; on CDK2/Cyclin A2, 1.21 µM. In the data set listed under Homo sapiens, the Ratio IC50 worked out at 7.
As usually defined, the half-life is the time in which the quantity being followed falls by half. Regarding `COc1cc(F)ccc1-c1ccnc(Nc2ccc3c(N4CCOCC4)c(C(C)=O)c(=O)oc3c2)n1`, the microsomal CLint at 1 µM in data set [2] is 98.3 µL/min/mg; in data set [5] it was 144 µL/min/mg; in [6] it was 62.5 µL/min/mg; in [7], 41.4 µL/min/mg. Moreover, the half-life at 1 µM in data set [3] was 22.2 min; in [4], 9.61 min; in [8], 33.5 min; in data set [9], 14.1 min. In addition, the IC50 on CDK9/cyclin T1 was found to be 0.0088 µM; in the data set on MOLM-13, 0.26 µM; with A549, 2.36 µM; with NCI-H460 it was 2.15 µM; with HepG2, 0.56 µM; in the data set with MDA-MB-231, 1.58 µM. For the same compound, the IC50 with A-375 worked out at 0.96 µM; in the data set with MV4-11, 0.25 µM; in the data set on MIA PaCa-2 it was 1.6 µM; in the data set with SW-620, 2.7 µM; on CDK2/Cyclin A2, 1.33 µM; in the data set on PANC-1, 1.88 µM. Also, the results for the IC50 in the data set with BXPC-3, in the data set with NCI-N87 and in the data set with HCT-116 were 0.91 µM, 3.58 µM and 0.66 µM, respectively.
